Tests used:
[1] = target: T1, Beta-3 adrenergic receptor (Homo sapiens, UniProt P13945); test: Intrinsic activity against human beta-3 adrenergic receptor IA) as a percentage of maximal stimulation with isoproterenol; type: functional
In short: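 In CHO cells expressing low-density human β3-AR (13,000 receptors/cell), cAMP accumulation was measured. Intrinsic activity is expressed as a percentage of the maximal stimulation produced by isoproterenol.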
Target sequence in this assay (P13945 whole entry, looked up): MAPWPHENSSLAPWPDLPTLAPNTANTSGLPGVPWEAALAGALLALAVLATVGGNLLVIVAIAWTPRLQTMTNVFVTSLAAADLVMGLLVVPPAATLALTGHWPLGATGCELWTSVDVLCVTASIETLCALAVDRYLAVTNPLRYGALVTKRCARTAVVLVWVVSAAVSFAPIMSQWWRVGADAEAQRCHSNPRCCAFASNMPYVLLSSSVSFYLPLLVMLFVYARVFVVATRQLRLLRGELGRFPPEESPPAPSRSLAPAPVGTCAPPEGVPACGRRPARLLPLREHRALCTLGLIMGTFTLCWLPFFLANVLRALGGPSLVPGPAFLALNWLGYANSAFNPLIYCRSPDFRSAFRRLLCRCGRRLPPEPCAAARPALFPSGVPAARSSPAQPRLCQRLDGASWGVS

[2] = target: Beta-1 adrenergic receptor (Homo sapiens, UniProt P08588); test: Agonistic activity was assessed by measuring cAMP accumulation in CHO cells expressing human beta-1 adrenergic receptor; type: functional, cell-based
[3] = target: T1, Beta-3 adrenergic receptor; test: Agonistic activity was assessed by measuring cAMP accumulation in CHO cells expressing human beta-3 adrenergic receptor; type: functional, cell-based
Target sequence in this assay (P13945 whole entry): as the sequence (P13945 whole entry, looked up) above

[4] = target: T2, Beta-2 adrenergic receptor (Homo sapiens, UniProt P07550); test: Agonistic activity was assessed by measuring cAMP accumulation in CHO cells expressing human beta-2 adrenergic receptor; type: functional, cell-based
Caco-2 [5] = test: Permeability of compounds was determined in Caco-2 cell monolayer permeability assay; (high); type: functional, cell-based; conditions: Homo sapiens
[6] = target: T2, Beta-2 adrenergic receptor; test: Effective concentration against human beta-2 adrenergic receptor; type: functional
Caco-2 [7] = test: Permeability of compounds was determined in Caco-2 cell monolayer permeability assay; (moderate); type: functional, cell-based; conditions: Homo sapiens

Sequence of Beta-1 adrenergic receptor (P08588 whole entry): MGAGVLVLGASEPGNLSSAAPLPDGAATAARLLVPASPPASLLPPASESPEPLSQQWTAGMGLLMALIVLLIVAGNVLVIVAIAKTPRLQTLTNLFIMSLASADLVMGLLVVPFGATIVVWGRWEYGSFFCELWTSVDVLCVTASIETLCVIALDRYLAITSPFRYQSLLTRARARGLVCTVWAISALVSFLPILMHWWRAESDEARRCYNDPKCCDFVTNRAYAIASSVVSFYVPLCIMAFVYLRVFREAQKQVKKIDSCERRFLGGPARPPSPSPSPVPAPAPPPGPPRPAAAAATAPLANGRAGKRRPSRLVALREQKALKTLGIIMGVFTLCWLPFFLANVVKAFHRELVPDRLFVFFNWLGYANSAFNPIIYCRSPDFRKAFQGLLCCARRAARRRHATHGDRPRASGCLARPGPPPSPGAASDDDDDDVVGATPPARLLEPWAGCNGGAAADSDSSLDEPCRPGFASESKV
T2 sequence (P07550 whole entry): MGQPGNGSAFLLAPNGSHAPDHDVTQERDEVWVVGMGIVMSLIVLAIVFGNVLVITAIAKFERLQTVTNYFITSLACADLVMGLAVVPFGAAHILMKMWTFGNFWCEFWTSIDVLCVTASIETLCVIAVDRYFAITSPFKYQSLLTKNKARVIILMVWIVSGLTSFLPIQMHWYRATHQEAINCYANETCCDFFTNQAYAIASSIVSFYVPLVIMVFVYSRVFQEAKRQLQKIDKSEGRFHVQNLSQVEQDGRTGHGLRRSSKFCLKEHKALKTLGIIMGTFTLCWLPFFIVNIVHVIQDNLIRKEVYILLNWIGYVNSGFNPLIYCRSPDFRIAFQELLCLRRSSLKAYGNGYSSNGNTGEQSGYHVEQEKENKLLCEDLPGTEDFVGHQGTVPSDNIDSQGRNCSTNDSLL

With C/C=C/CNc1cccc([C@@H](O)CN[C@H](C)Cc2c[nH]c3c(OS(C)(=O)=O)cccc23)c1 the IA50 [1] was 102%, the EC50 [2] was 170 nM and the EC50 [3] was 1.2 nM. The EC50 [4] was 10 nM.
C[C@H](Cc1c[nH]c2c(OS(C)(=O)=O)cccc12)NC[C@H](O)c1cccc(OCc2ccccc2)c1 gave an IA50 [1] of 90%, an EC50 [3] of 15 nM and a Permeability (Papp* 10E6 cm/s) (Caco-2 [5]) of 6.7. For the same molecule, the EC50 [4] was 46 nM.
With CC#CCNc1cccc([C@@H](O)CN[C@H](C)Cc2c[nH]c3c(OS(C)(=O)=O)cccc23)c1 the IA50 [1] was 90%, the EC50 [3] was 6.5 nM and the EC50 [4] was 18 nM.
C[C@H](Cc1c[nH]c2c(OS(C)(=O)=O)cccc12)NC[C@H](O)c1cccc(NCc2ccccc2)c1 showed an IA50 [1] of 87%, an EC50 [3] of 11 nM and a Permeability (Papp* 10E6 cm/s) (Caco-2 [5]) of 9. It also gave an EC50 [4] of 16 nM.
In the case of C[C@H](Cc1c[nH]c2c(OS(C)(=O)=O)cccc12)NC[C@H](O)c1cccc(NS(=O)(=O)c2ccccc2)c1, the IA50 [1] is reported as 90%, the EC50 [2] is reported as 13 nM and the EC50 [6] is reported as 19 nM. It also gave an EC50 [3] of 0.54 nM.
In the case of C[C@H](Cc1c[nH]c2c(OS(C)(=O)=O)cccc12)NC[C@H](O)c1cccc(NC/C=C/c2ccccc2)c1, the IA50 [1] is reported as 97%, the EC50 [3] is reported as 1 nM and the EC50 [4] is reported as 13 nM.
In the case of C[C@H](Cc1c[nH]c2c(OS(C)(=O)=O)cccc12)NC[C@H](O)c1cccc(N(C)S(=O)(=O)c2ccccc2)c1, the IA50 [1] is reported as 38%, the EC50 [3] is reported as 52 nM and the Permeability (Papp* 10E6 cm/s) (Caco-2 [5]) is reported as 4.7.
Work on C[C@H](Cc1c[nH]c2c(OS(C)(=O)=O)cccc12)NC[C@H](O)c1cccc(NCc2ccc3ccccc3c2)c1 yielded an IA50 [1] of 107% and an EC50 [3] of 2.9 nM.
In the case of CC(C)=CCNc1cccc([C@@H](O)CN[C@H](C)Cc2c[nH]c3c(OS(C)(=O)=O)cccc23)c1, the IA50 [1] is reported as 79%, the EC50 [2] is reported as 160 nM and the EC50 [3] is reported as 36 nM. It also gave an EC50 [4] of 36 nM.
For C[C@H](Cc1c[nH]c2c(OS(C)(=O)=O)cccc12)NC[C@H](O)c1cccc(NC(=O)c2ccccc2)c1, the IA50 [1] was 96%, the EC50 [2] was 120 nM and the EC50 [3] was 160 nM. For the same molecule, the Permeability (Papp* 10E6 cm/s) (Caco-2 [7]) was 0.9 and the EC50 [4] was 69 nM.
C=CCNc1cccc([C@@H](O)CN[C@H](C)Cc2c[nH]c3c(OS(C)(=O)=O)cccc23)c1 gave an IA50 [1] of 110%, an EC50 [3] of 3.2 nM and an EC50 [4] of 2.2 nM.
CC/C=C/CNc1cccc([C@@H](O)CN[C@H](C)Cc2c[nH]c3c(OS(C)(=O)=O)cccc23)c1 was tested, and the IA50 [1] was 101%, the EC50 [3] was 9 nM and the EC50 [4] was 11 nM.
For C[C@H](Cc1c[nH]c2c(OS(C)(=O)=O)cccc12)NC[C@H](O)c1cccc(OS(=O)(=O)c2ccccc2)c1, the IA50 [1] was 60%, the EC50 [3] was 32 nM and the Permeability (Papp* 10E6 cm/s) (Caco-2 [5]) was 7.
For C#CCNc1cccc([C@@H](O)CN[C@H](C)Cc2c[nH]c3c(OS(C)(=O)=O)cccc23)c1, the IA50 [1] was 102%, the EC50 [2] was 45 nM and the EC50 [3] was 10 nM. It also gave an EC50 [4] of 9.6 nM.
For C=C(C)CNc1cccc([C@@H](O)CN[C@H](C)Cc2c[nH]c3c(OS(C)(=O)=O)cccc23)c1, the IA50 [1] was 114%, the EC50 [3] was 17 nM and the EC50 [4] was 1.5 nM.
With C[C@H](Cc1c[nH]c2c(OS(C)(=O)=O)cccc12)NC[C@H](O)c1cccc(CS(=O)(=O)c2ccccc2)c1 the IA50 [1] was 54%, the EC50 [3] was 100 nM and the Permeability (Papp* 10E6 cm/s) (Caco-2 [7]) was 0.9.

Reference: ChEMBL document CHEMBL1144318, “Tryptamine-based human beta3-adrenergic receptor agonists. Part 3: improved oral bioavailability via modification of the sulfonamide moiety” (Bioorg Med Chem Lett, 2005)
